{"data": "Experimental data gathered from unrelated publications", "target": "Procathepsin L (CTSL, Homo sapiens, UniProt P07711)", "observed": "enzyme activity", "action": "inhibitor", "note": "Compare with care: the assays were run in different laboratories."}
{"SMILES": "O=C(Cn1nnc2ccccc21)Nc1ccccc1N1CCc2sccc2C1", "test": "FRET", "endpoint": "IC50", "value": "9960 nM"}
{"SMILES": "COc1cccc2[nH]c(C(=O)N[C@@H](CC(C)C)C(=O)N[C@@H](C[C@@H]3CCNC3=O)C(=O)CO)cc12", "endpoint": "IC50", "value": "146 nM"}
{"SMILES": "CC(C)C[C@H](NC(=O)[C@H]1O[C@@H]1C(=O)O)C(=O)NCCCCN=C(N)N", "endpoint": "IC50", "value": "33 nM"}
{"SMILES": "COc1cc(Nc2ncc(F)c(Nc3ccc4c(n3)NC(=O)C(C)(C)O4)n2)cc(OC)c1OC", "endpoint": "IC50", "value": "6310 nM"}
{"SMILES": "COC(=O)c1c(C)[nH]c(C(=O)COn2nnc3ccc(S(=O)(=O)N(C)C)cc32)c1C", "test": "FRET", "endpoint": "IC50", "value": "> 100000 nM"}
{"SMILES": "CC[C@H](NC(=O)OCc1ccccc1)C(=O)N[C@H](C(=O)N[C@@H](CC(C)C)C(=O)N(C)N(C#N)CCC(N)=O)C(C)(C)C", "endpoint": "Ki", "value": "22.2 nM"}
{"SMILES": "CC(C)(C)OC(=O)Nc1cccn([C@@H](CC2CC2)C(=O)N[C@@H](C[C@@H]2CCNC2=O)C(=O)C(=O)NCc2ccccc2)c1=O", "endpoint": "IC50", "value": "291 nM"}
{"SMILES": "CC[C@H]1NC(=O)[C@@H]2CSC(=N2)[C@@H](Cc2ccccc2)N(C)C(=O)[C@@H]2CCCN2C(=O)[C@H](C(C)C)N(C)C(=O)[C@H](Cc2ccccc2)OC(=O)[C@H](C)[C@@H](C)NC(=O)[C@@H]([C@@H](C)O)NC(=O)[C@@H](CC(C)C)N(C)C(=O)[C@@H]2CSC1=N2", "endpoint": "IC50", "value": "14000 nM"}
{"SMILES": "CN(C(=O)[C@H](Cc1ccccc1)NC(=O)[C@@H](NC(=O)OCc1ccccc1)C(C)(C)C)N(C#N)CCC(N)=O", "endpoint": "Ki", "value": "52.9 nM"}
